# Test results: ChEMBL document CHEMBL1148755, “Structural analogues of smoothened intracellular loops as potent inhibitors of Hedgehog pathway and cancer cell growth” (J Med Chem, 2007)
# Square brackets hold non-standard residues; d marks the D form. Peptide text beside a SMILES is read from it. * marks the point of attachment. Bpa = N[C@@H](Cc1ccc(C(=O)c2ccccc2)cc1)C(=O)O; Palmitoyl = CCCCCCCCCCCCCCCC(=O)*
# System: SK-MEL-2
# Test: Growth inhibition of SK-Mel2 melanoma cells after 48 hrs by MTT assay
# Format: functional, cell-based, Homo sapiens
# Details: Homo sapiens, SK-MEL-2, 48 h
# Summary of the method: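 Cells seeded at 200-400 per well in DMEM with 10% FBS and left to attach for 24 h. The next day, inhibitor in medium at 2× was added in an equal volume, and cells were incubated 48 h in a CO2 incubator. Reference plates were read at time of addition for T0 density. MTT staining was read as absorbance at 544 nm and compared with untreated control cells.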
row,Compound,IC50 [nM]
1,CCCCCCCCCCCCCCCC(=O)N[C@@H](CC(C)C)C(=O)N[C@@H](Cc1ccccc1)C(=O)N[C@@H](CO)C(=O)N[C@H](C(=O)N[C@@H](CCCCN)C(=O)N[C@@H](CO)C(=O)N[C@@H](CC(N)=O)C(=O)N[C@@H](Cc1c[nH]cn1)C(=O)N1CCC[C@H]1C(=O)NCC(=O)N[C@@H](CC(C)C)C(=O)N[C@@H](CC(C)C)C(=O)N[C@@H](CO)C(=O)N[C@@H](CCC(=O)O)C(=O)N[C@@H](CCCCN)C(=O)N[C@@H](C)C(=O)N[C@@H](C)C(=O)N[C@@H](CO)C(=O)N[C@@H](CCCCN)C(=O)N[C@H](C(=O)N[C@@H](CC(N)=O)C(=O)N[C@@H](CCC(=O)O)C(=O)N[C@H](C(=O)N[C@@H](CCSC)C(=O)N[C@@H](CC(C)C)C(=O)N[C@@H](CCCNC(=N)N)C(=O)O)[C@@H](C)O)[C@@H](C)CC)[C@@H](C)CC (Palmitoyl-LFSIKSNHPGLLSEKAASKINETMLR-OH),1500
2,CCCCCCCCCCCCCCCC(=O)N[C@@H](CC(C)C)C(=O)N[C@H](C(=O)N[C@@H](Cc1ccc(O)cc1)C(=O)N[C@@H](C)C(=O)N[C@@H](Cc1c[nH]c2ccccc12)C(=O)N[C@@H](Cc1cnc[nH]1)C(=O)N[C@H](C(=O)N[C@@H](CO)C(=O)N[C@@H](Cc1ccccc1)C(=O)N[C@@H](CCCCN)C(=O)O)[C@@H](C)O)[C@@H](C)O (Palmitoyl-LTYAWHTSFK-OH),60
3,CCCCCCCCCCCCCCCC(=O)N[C@@H](CC(C)C)C(=O)N[C@H](C(=O)N[C@@H](Cc1ccc(O)cc1)C(=O)N[C@@H](C)C(=O)N[C@@H](Cc1c[nH]c2ccccc12)C(=O)N[C@@H](Cc1cnc[nH]1)C(=O)N[C@H](C(=O)N[C@@H](CO)C(=O)N[C@@H](Cc1ccccc1)C(=O)N[C@@H](CCCCN)C(=O)N[C@@H](C)C(=O)O)[C@@H](C)O)[C@@H](C)O (Palmitoyl-LTYAWHTSFKA-OH),90
4,CCCCCCCCCCCCCCCC(=O)N[C@@H](CC(C)C)C(=O)N[C@H](C(=O)N[C@@H](Cc1ccc(O)cc1)C(=O)N[C@@H](C)C(=O)N[C@@H](Cc1c[nH]c2ccccc12)C(=O)N[C@@H](Cc1cnc[nH]1)C(=O)N[C@H](C(=O)N[C@@H](CO)C(=O)N[C@@H](Cc1ccccc1)C(=O)N[C@@H](CCCCN)C(=O)N[C@@H](C)C(=O)N[C@@H](CC(C)C)C(=O)O)[C@@H](C)O)[C@@H](C)O (Palmitoyl-LTYAWHTSFKAL-OH),80
5,CCCCCCCCCCCCCCCC(=O)N[C@@H](CC(C)C)C(=O)N[C@H](C(=O)N[C@@H](Cc1ccc(O)cc1)C(=O)N[C@@H](C)C(=O)N[C@@H](Cc1c[nH]c2ccccc12)C(=O)N[C@@H](Cc1cnc[nH]1)C(=O)N[C@H](C(=O)N[C@@H](CO)C(=O)N[C@@H](Cc1ccccc1)C(=O)N[C@@H](CCCCN)C(=O)N[C@@H](C)C(=O)N[C@@H](CC(C)C)C(=O)NCC(=O)N[C@H](C(=O)N[C@H](C(=O)N[C@@H](Cc1ccc(O)cc1)C(=O)N[C@@H](CCC(N)=O)C(=O)N1CCC[C@H]1C(=O)O)[C@@H](C)O)[C@@H](C)O)[C@@H](C)O)[C@@H](C)O (Palmitoyl-LTYAWHTSFKALGTTYQP-OH),300
6,CCCCCCCCCCCCCCCC(=O)N[C@@H](CC(C)C)C(=O)N[C@H](C(=O)N[C@@H](Cc1ccc(O)cc1)C(=O)N[C@@H](C)C(=O)N[C@@H](Cc1c[nH]c2ccccc12)C(=O)N[C@@H](Cc1cnc[nH]1)C(=O)N[C@H](C(=O)N[C@@H](CO)C(=O)N[C@@H](Cc1ccccc1)C(=O)N[C@@H](CCCCN)C(=O)N[C@@H](C)C(=O)N[C@@H](CC(C)C)C(=O)NCC(=O)N[C@H](C(=O)N[C@H](C(=O)N[C@@H](Cc1ccc(O)cc1)C(=O)N[C@@H](CCC(N)=O)C(=O)N1CCC[C@H]1C(=O)N[C@@H](CC(C)C)C(=O)N[C@@H](CO)C(=O)NCC(=O)O)[C@@H](C)O)[C@@H](C)O)[C@@H](C)O)[C@@H](C)O (Palmitoyl-LTYAWHTSFKALGTTYQPLSG-OH),1400
7,CCCCCCCCCCCCCCCC(=O)N[C@@H](CC(C)C)C(=O)N[C@H](C(=O)N[C@@H](Cc1ccc(O)cc1)C(=O)N[C@@H](C)C(=O)N[C@@H](Cc1c[nH]c2ccccc12)C(=O)N[C@@H](Cc1cnc[nH]1)C(=O)N[C@H](C(=O)N[C@@H](CO)C(=O)N[C@@H](Cc1ccccc1)C(=O)N[C@@H](CCCCN)C(=O)N[C@@H](C)C(=O)N[C@@H](CC(C)C)C(=O)NCC(=O)N[C@H](C(=O)N[C@H](C(=O)N[C@@H](Cc1ccc(O)cc1)C(=O)N[C@@H](CCC(N)=O)C(=O)N1CCC[C@H]1C(=O)N[C@@H](CC(C)C)C(=O)N[C@@H](CO)C(=O)NCC(=O)N[C@@H](CCCCN)C(=O)N[C@H](C(=O)N[C@@H](CO)C(=O)N[C@@H](Cc1ccc(O)cc1)C(=O)O)[C@@H](C)O)[C@@H](C)O)[C@@H](C)O)[C@@H](C)O)[C@@H](C)O (Palmitoyl-LTYAWHTSFKALGTTYQPLSGKTSY-OH),450
8,CCCCCCCCCCCCCCCC(=O)NCCCC[C@H](NC(=O)[C@H](Cc1ccc(O)cc1)NC(=O)[C@H](CO)NC(=O)[C@@H](NC(=O)[C@H](CCCCN)NC(=O)CNC(=O)[C@H](CO)NC(=O)[C@H](CC(C)C)NC(=O)[C@@H]1CCCN1C(=O)[C@H](CCC(N)=O)NC(=O)[C@H](Cc1ccc(O)cc1)NC(=O)[C@@H](NC(=O)[C@@H](NC(=O)CNC(=O)[C@H](CC(C)C)NC(=O)[C@H](C)NC(=O)[C@H](CCCCN)NC(=O)[C@H](Cc1ccccc1)NC(=O)[C@H](CO)NC(=O)[C@@H](NC(=O)[C@H](Cc1cnc[nH]1)NC(=O)[C@H](Cc1c[nH]c2ccccc12)NC(=O)[C@H](C)NC(=O)[C@H](Cc1ccc(O)cc1)NC(=O)[C@@H](NC(=O)[C@H](CC(C)C)NC(=O)CCCCCCCCCCCCCCC)[C@@H](C)O)[C@@H](C)O)[C@@H](C)O)[C@@H](C)O)[C@@H](C)O)C(=O)O (Palmitoyl-LTYAWHTSFKALGTTYQPLSGKTSYK(Palmitoyl)-OH),50
9,CCCCCCCCCCCCCCCC(=O)N[C@@H](CC(C)C)C(=O)N[C@H](C(=O)N[C@@H](Cc1ccc(O)cc1)C(=O)N[C@@H](C)C(=O)N[C@@H](Cc1ccc(C(=O)c2ccccc2)cc1)C(=O)N[C@@H](Cc1cnc[nH]1)C(=O)N[C@H](C(=O)N[C@@H](CO)C(=O)N[C@@H](Cc1ccccc1)C(=O)N[C@@H](CCCCN)C(=O)N[C@@H](C)C(=O)N[C@@H](CC(C)C)C(=O)O)[C@@H](C)O)[C@@H](C)O (Palmitoyl-LTYA[Bpa]HTSFKAL-OH),100
10,CCCCCCCCCCCCCCCC(=O)N[C@@H](CCCNC(=N)N)C(=O)NCC(=O)N[C@H](C(=O)N[C@@H](CCSC)C(=O)N[C@H](C(=O)N[C@@H](CC(C)C)C(=O)N[C@@H](Cc1ccccc1)C(=O)N[C@@H](CO)C(=O)N[C@H](C(=O)N[C@@H](CCCCN)C(=O)N[C@@H](CO)C(=O)N[C@@H](CC(N)=O)C(=O)N[C@@H](Cc1c[nH]cn1)C(=O)O)[C@@H](C)CC)[C@@H](C)O)C(C)C (Palmitoyl-RGVMTLFSIKSNH-OH),950
11,CCCCCCCCCCCCCCCC(=O)N[C@@H](CCCNC(=N)N)C(=O)NCC(=O)N[C@H](C(=O)N[C@@H](CCSC)C(=O)N[C@H](C(=O)N[C@@H](CC(C)C)C(=O)N[C@@H](Cc1ccccc1)C(=O)N[C@@H](CO)C(=O)N[C@H](C(=O)N[C@@H](CCCCN)C(=O)N[C@@H](CO)C(=O)N[C@@H](CC(N)=O)C(=O)N[C@@H](Cc1c[nH]cn1)C(=O)N1CCC[C@H]1C(=O)NCC(=O)N[C@@H](CC(C)C)C(=O)N[C@@H](CC(C)C)C(=O)N[C@@H](CO)C(=O)O)[C@@H](C)CC)[C@@H](C)O)C(C)C (Palmitoyl-RGVMTLFSIKSNHPGLLS-OH),500
12,CCCCCCCCCCCCCCCC(=O)N[C@@H](CCCNC(=N)N)C(=O)NCC(=O)N[C@H](C(=O)N[C@@H](CCSC)C(=O)N[C@H](C(=O)N[C@@H](CC(C)C)C(=O)N[C@@H](Cc1ccccc1)C(=O)N[C@@H](CO)C(=O)N[C@H](C(=O)N[C@@H](CCCCN)C(=O)N[C@@H](CO)C(=O)N[C@@H](CC(N)=O)C(=O)N[C@@H](Cc1c[nH]cn1)C(=O)N1CCC[C@H]1C(=O)NCC(=O)N[C@@H](CC(C)C)C(=O)N[C@@H](CC(C)C)C(=O)N[C@@H](CO)C(=O)N[C@@H](CCC(=O)O)C(=O)N[C@@H](CCCCN)C(=O)N[C@@H](C)C(=O)O)[C@@H](C)CC)[C@@H](C)O)C(C)C (Palmitoyl-RGVMTLFSIKSNHPGLLSEKA-OH),500
13,CCCCCCCCCCCCCCCC(=O)N[C@H](C(=O)N[C@@H](Cc1ccc(O)cc1)C(=O)N[C@@H](C)C(=O)N[C@@H](Cc1c[nH]c2ccccc12)C(=O)N[C@@H](Cc1cnc[nH]1)C(=O)N[C@H](C(=O)N[C@@H](CO)C(=O)N[C@@H](Cc1ccccc1)C(=O)N[C@@H](CCCCN)C(=O)N[C@@H](C)C(=O)N[C@@H](CC(C)C)C(=O)O)[C@@H](C)O)[C@@H](C)O (Palmitoyl-TYAWHTSFKAL-OH),700
14,CCCCCCCCCCCCCCCC(=O)NCCCC[C@H](NC(=O)[C@H](CCCNC(=N)N)NC(=O)[C@H](CC(C)C)NC(=O)[C@H](CCSC)NC(=O)[C@@H](NC(=O)[C@H](CCC(=O)O)NC(=O)[C@H](CC(N)=O)NC(=O)[C@@H](NC(=O)[C@H](CCCCN)NC(=O)[C@H](CO)NC(=O)[C@H](C)NC(=O)[C@H](C)NC(=O)[C@H](CCCCN)NC(=O)[C@H](CCC(=O)O)NC(=O)[C@H](CO)NC(=O)[C@H](CC(C)C)NC(=O)[C@H](CC(C)C)NC(C)=O)[C@@H](C)CC)[C@@H](C)O)C(=O)O (stereo in doubt; form 2),1330
15,Ac-LTYAWHTSFKAL-OH,> 10000
16,Ac-TYAWHTSFKA-OH,2800
17,H-VWFVVLTYAWHTSFKAL-OH,> 5000
18,H-WFVVLTYAWHTSFKAL-OH,> 5000

# Same assay, conditions: sk-mel-2
row,Compound,IC50 [nM]
1,CCCCCCCCCCCCCCCC(=O)NCCCC[C@H](NC(=O)[C@H](CCCNC(=N)N)NC(=O)[C@H](CC(C)C)NC(=O)[C@H](CCSC)NC(=O)[C@@H](NC(=O)[C@H](CCC(=O)O)NC(=O)[C@H](CC(N)=O)NC(=O)[C@@H](NC(=O)[C@H](CCCCN)NC(=O)[C@H](CO)NC(=O)[C@H](C)NC(=O)[C@H](C)NC(=O)[C@H](CCCCN)NC(=O)[C@H](CCC(=O)O)NC(=O)[C@H](CO)NC(=O)[C@H](CC(C)C)NC(=O)[C@H](CC(C)C)NC(C)=O)[C@@H](C)CC)[C@@H](C)O)C(=O)O (stereo in doubt; form 1),800
